Results published in ChEMBL document CHEMBL2177067 (J Med Chem, 2012).
pIC50: −log10 of the molar value. ≈ marks a conversion by molar mass, not a printed value. Calls of active or inactive are those of the source. No cut-off for these calls is given here.

Key:
[1] = Selectivity index, ratio of CC50 for human HeLa cells to MIC for Bacillus anthracis; assay type: functional
How it was run: (§1)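 Selectivity index is HeLa CC50 (MTS assay) divided by the bacterial MIC.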

Bacillus anthracis [2] = experiment: Antibacterial activity against Bacillus anthracis by broth microdilution method; assay type: functional
Replicative DNA helicase = target: T1, Replicative DNA helicase (Bacillus anthracis, UniProt A0A6L8Q2B7); experiment: Inhibition of Bacillus anthracis Sterne 34F2 replicative DNA helicase-mediated ATP-dependent dissociation of Hel-5'FAM:Hel-3'BHQ by FRET assay; set-up: species or system Bacillus anthracis str. Sterne
T1 sequence (A0A6L8Q2B7 whole entry): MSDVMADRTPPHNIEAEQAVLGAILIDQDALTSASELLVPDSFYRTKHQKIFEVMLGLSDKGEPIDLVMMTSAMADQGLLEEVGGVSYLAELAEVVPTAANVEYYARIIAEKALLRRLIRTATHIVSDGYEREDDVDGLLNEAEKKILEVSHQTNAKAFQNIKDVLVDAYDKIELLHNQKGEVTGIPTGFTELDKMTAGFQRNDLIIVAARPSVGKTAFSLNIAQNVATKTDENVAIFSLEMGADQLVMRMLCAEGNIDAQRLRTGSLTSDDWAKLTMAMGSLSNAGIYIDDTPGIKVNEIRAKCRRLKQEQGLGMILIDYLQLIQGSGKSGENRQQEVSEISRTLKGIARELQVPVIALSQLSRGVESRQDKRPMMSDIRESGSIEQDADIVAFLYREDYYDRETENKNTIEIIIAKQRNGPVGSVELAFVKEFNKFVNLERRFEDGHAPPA
How it was run: (§2)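 Unwinding was read by FRET as helicase-driven, ATP-dependent dissociation of annealed Hel-5′FAM and Hel-3′BHQ oligonucleotides, one fluorescent and the other quencher-labelled. The replicative helicases were prepared as described earlier.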

[3] = Selectivity index, ratio of CC50 for human HeLa cells to MIC for Staphylococcus aureus ATCC 25923; assay type: functional; how it was run: as §1
Staphylococcus aureus [4] = experiment: Antibacterial activity against Staphylococcus aureus ATCC 25923 by broth microdilution method; assay type: functional
Staphylococcus aureus [5] = experiment: Antibacterial activity against Staphylococcus aureus ATCC 25923 by broth microdilution method in presence of reserpine; assay type: functional
HeLa = experiment: Cytotoxicity against human HeLa cells by MTS assay; assay type: cell-based
[6] = Inhibition of Staphylococcus aureus ATCC 25923 replicative DnaB helicase-mediated ATP-dependent dissociation of Hel-5'FAM:Hel-3'BHQ by FRET assay; how it was run: as §2
Enterococcus faecalis [7] = experiment: Antibacterial activity against vancomycin-resistant Enterococcus faecalis F118; assay type: functional
Bacillus thuringiensis = experiment: Antibacterial activity against Bacillus thuringiensis ATCC 10792; assay type: functional
Staphylococcus aureus [8] = experiment: Antibacterial activity against methicillin-resistant Staphylococcus aureus 1234544081; assay type: functional
Bacillus licheniformis = experiment: Antibacterial activity against Bacillus licheniformis ATCC 14580; assay type: functional
Enterococcus faecalis [9] = experiment: Antibacterial activity against vancomycin-resistant Enterococcus faecalis 51299; assay type: functional
Staphylococcus aureus [10] = experiment: Antibacterial activity against Staphylococcus aureus ATCC 25923; assay type: functional
Enterococcus faecalis [11] = experiment: Antibacterial activity against vancomycin-resistant Enterococcus faecalis 700802; assay type: functional
Staphylococcus aureus [12] = experiment: Antibacterial activity against methicillin-resistant Staphylococcus aureus 1234549404; assay type: functional
Enterococcus faecalis [13] = experiment: Antibacterial activity against vancomycin-resistant Enterococcus faecalis ATCC 51575; assay type: functional
Staphylococcus aureus [14] = experiment: Antibacterial activity against methicillin-resistant Staphylococcus aureus 1234522733; assay type: functional
Staphylococcus aureus [15] = experiment: Inhibition of Staphylococcus aureus ATCC 25923 single-strand DNA stimulated ATPase activity of replicative DnaB helicase at 50 uM by FRET assay
Staphylococcus aureus [16] = experiment: Antibacterial activity against methicillin-resistant Staphylococcus aureus 1234558336; assay type: functional
Enterococcus faecalis [17] = experiment: Antibacterial activity against Enterococcus faecalis ATCC 29212; assay type: functional
Enterococcus faecium [18] = experiment: Antibacterial activity against Enterococcus faecium ATCC 19434; assay type: functional
Staphylococcus aureus [19] = experiment: Antibacterial activity against methicillin-resistant Staphylococcus aureus 1234543349; assay type: functional
Enterococcus faecium [20] = experiment: Antibacterial activity against vancomycin-resistant Enterococcus faecium 1644; assay type: functional
Staphylococcus aureus [21] = experiment: Antibacterial activity against methicillin-resistant Staphylococcus aureus 1094; assay type: functional
Enterococcus faecium [22] = experiment: Antibacterial activity against vancomycin-resistant Enterococcus faecium B42762; assay type: functional
Bacillus anthracis [23] = experiment: Antibacterial activity against Bacillus anthracis Sterne; assay type: functional
Staphylococcus aureus [24] = experiment: Antibacterial activity against methicillin-resistant Staphylococcus aureus 1234547263; assay type: functional
Bacillus subtilis = experiment: Antibacterial activity against Bacillus subtilis BD54; assay type: functional
[25] = Inhibition of Staphylococcus aureus ATCC 25923 replicative DnaB helicase using 3.3 to 90 nM Hel-5'FAM:Hel-3'BHQ as substrate assessed as DNA duplex strand-unwinding by FRET assay
How it was run: (§3)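 S. aureus helicase FRET unwinding assay run with varied DNA duplex or ATP concentrations, in triplicate. RFU/min slopes were normalized to the uninhibited control, and IC50 came from four-parameter nonlinear fits.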

[26] = Inhibition of Staphylococcus aureus ATCC 25923 replicative DnaB helicase using 0.1875 to 3 mM ATP as substrate assessed as DNA duplex strand-unwinding by FRET assay; how it was run: as §3
Staphylococcus aureus [27] = experiment: Antibacterial activity against Staphylococcus aureus ATCC 25923 assessed as re-growth at MIC after 24 hrs; assay type: functional, organism-based
How it was run: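 At set times up to 24 h, aliquots were diluted and spread on inhibitor-free LB agar to count viable CFU.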

[28] = Selectivity index, ratio of CC50 for human HeLa cells to MIC for Staphylococcus aureus ATCC 25923 in presence of reserpine; assay type: functional
Staphylococcus aureus [29] = experiment: Ratio of MIC for Staphylococcus aureus ATCC 25923 in presence of reserpine to MIC for Staphylococcus aureus ATCC 25923 in absence of reserpine; assay type: functional

Cc1c(CC(=O)O)c(=O)oc2c(C)c(OCc3ccc(-c4ccccc4)cc3)ccc12
Selectivity Index [1]: 46
MIC (Bacillus anthracis [2]): 2.5 µM (≈ 1.04 µg/mL)
pIC50 (Replicative DNA helicase): 5.05
Selectivity Index [3]: 14
MIC (Staphylococcus aureus [4]): 8.2 µM (≈ 3.4 µg/mL)
MIC (Staphylococcus aureus [5]): 12.5 µM
CC50 (HeLa): 115 µM
pIC50 [6]: 5.07

Cc1c(CCC(=O)O)c(=O)oc2c(C)c(OCc3ccc(-c4ccc(Cl)cc4)cc3)ccc12
MIC (Enterococcus faecalis [7]): 3.6 µg/mL (≈ 7.78 µM)
MIC (Bacillus thuringiensis): 0.52 µg/mL (≈ 1.12 µM)
MIC (Staphylococcus aureus [8]): 0.65 µg/mL (≈ 1.4 µM)
MIC (Bacillus licheniformis): 0.098 µg/mL (≈ 0.212 µM)
MIC (Enterococcus faecalis [9]): 4.2 µg/mL (≈ 9.07 µM)
MIC (Staphylococcus aureus [10]): 0.78 µg/mL (≈ 1.68 µM)
MIC (Enterococcus faecalis [11]): 16.7 µg/mL (≈ 36.1 µM)
MIC (Staphylococcus aureus [12]): 0.52 µg/mL (≈ 1.12 µM)
MIC (Enterococcus faecalis [13]): 25 µg/mL (≈ 54 µM)
MIC (Staphylococcus aureus [14]): 0.78 µg/mL (≈ 1.68 µM)
MIC (Bacillus anthracis [2]): 0.625 µM (≈ 0.289 µg/mL)
inhibition (Staphylococcus aureus [15]): 8%
pIC50 (Replicative DNA helicase): 5.82
MIC (Staphylococcus aureus [16]): 1.04 µg/mL (≈ 2.25 µM)
MIC (Staphylococcus aureus [4]): 1.25 µM (≈ 0.579 µg/mL)
MIC (Enterococcus faecalis [17]): 6.3 µg/mL (≈ 13.6 µM)
MIC (Enterococcus faecium [18]): 12.5 µg/mL (≈ 27 µM)
MIC (Staphylococcus aureus [19]): 1.56 µg/mL (≈ 3.37 µM)
MIC (Enterococcus faecium [20]): 10.4 µg/mL (≈ 22.5 µM)
CC50 (HeLa): 25 µM
pIC50 [6]: 6.00
MIC (Staphylococcus aureus [21]): 2.1 µg/mL (≈ 4.54 µM)
MIC (Enterococcus faecium [22]): 9.4 µg/mL (≈ 20.3 µM)
MIC (Bacillus anthracis [23]): 0.17 µg/mL (≈ 0.367 µM)
MIC (Staphylococcus aureus [24]): 0.65 µg/mL (≈ 1.4 µM)
MIC (Bacillus subtilis): 3.1 µg/mL (≈ 6.7 µM)

Cc1c(CCC(=O)O)c(=O)oc2c(C)c(OCc3ccc(-c4ccc(Cl)c(Cl)c4)cc3)ccc12
Selectivity Index [1]: 6.4
MIC (Bacillus anthracis [2]): 3 µM (≈ 1.49 µg/mL)
pIC50 (Replicative DNA helicase): 5.52
Selectivity Index [3]: 6.4
MIC (Staphylococcus aureus [4]): 3 µM (≈ 1.49 µg/mL)
MIC (Staphylococcus aureus [5]): 6.3 µM
CC50 (HeLa): 19.2 µM
pIC50 [6]: 5.62

CCc1c(OCc2ccc(-c3ccccc3)cc2)ccc2c(C)c(CCCC(=O)O)c(=O)oc12
Selectivity Index [1]: 6.2
MIC (Bacillus anthracis [2]): 2.5 µM (≈ 1.14 µg/mL)
pIC50 (Replicative DNA helicase): 5.30
Selectivity Index [3]: 3.1
MIC (Staphylococcus aureus [4]): > 100 µM
MIC (Staphylococcus aureus [5]): > 100 µM
CC50 (HeLa): 15.4 µM
pIC50 [6]: 5.74

Cc1c(CCCC(=O)O)c(=O)oc2c(C)c(OCc3ccc(-c4ccccc4)cc3)ccc12
Selectivity Index [1]: 25
MIC (Bacillus anthracis [2]): 1.25 µM (≈ 0.553 µg/mL)
pIC50 (Replicative DNA helicase): 5.70
Selectivity Index [3]: <0.8
MIC (Staphylococcus aureus [4]): > 100 µM
MIC (Staphylococcus aureus [5]): > 100 µM
CC50 (HeLa): 31 µM
pIC50 [6]: 5.66

Cc1c(CCC(=O)O)c(=O)oc2c(C)c(OCc3ccc(-c4ccccc4)cc3)ccc12
MIC (Enterococcus faecalis [7]): 16.7 µg/mL (≈ 39 µM)
MIC (Bacillus thuringiensis): 0.65 µg/mL (≈ 1.52 µM)
MIC (Staphylococcus aureus [8]): 1.56 µg/mL (≈ 3.64 µM)
MIC (Bacillus licheniformis): 0.39 µg/mL (≈ 0.91 µM)
MIC (Enterococcus faecalis [9]): 18.8 µg/mL (≈ 43.9 µM)
MIC (Staphylococcus aureus [10]): 1.56 µg/mL (≈ 3.64 µM)
MIC (Enterococcus faecalis [11]): > 25 µg/mL
MIC (Staphylococcus aureus [12]): 1.56 µg/mL (≈ 3.64 µM)
pIC50 [25]: 5.74
MIC (Enterococcus faecalis [13]): > 25 µg/mL
MIC (Staphylococcus aureus [14]): 2.6 µg/mL (≈ 6.07 µM)
MIC (Bacillus anthracis [2]): 1.25 µM (≈ 0.536 µg/mL)
inhibition (Staphylococcus aureus [15]): 6%
pIC50 (Replicative DNA helicase): 5.52
MIC (Staphylococcus aureus [16]): 3.1 µg/mL (≈ 7.23 µM)
pIC50 [26]: 5.82
MIC (Staphylococcus aureus [4]): 2.5 µM (≈ 1.07 µg/mL)
MIC (Enterococcus faecalis [17]): 5.2 µg/mL (≈ 12.1 µM)
MIC (Enterococcus faecium [18]): 2.6 µg/mL (≈ 6.07 µM)
MIC (Staphylococcus aureus [19]): 4.2 µg/mL (≈ 9.8 µM)
MIC (Enterococcus faecium [20]): 2.1 µg/mL (≈ 4.9 µM)
CC50 (HeLa): 82 µM
pIC50 [6]: 5.70
MIC (Staphylococcus aureus [21]): 12.5 µg/mL (≈ 29.2 µM)
MIC (Enterococcus faecium [22]): 14.6 µg/mL (≈ 34.1 µM)
MIC (Bacillus anthracis [23]): 0.52 µg/mL (≈ 1.21 µM)
MIC (Staphylococcus aureus [24]): 2.1 µg/mL (≈ 4.9 µM)
Activity (Staphylococcus aureus [27]): Active

Cc1c(CCC(=O)O)c(=O)oc2c(C)c(OCc3c4ccccc4cc4ccccc34)ccc12
Selectivity Index [1]: 3.3
MIC (Bacillus anthracis [2]): 2.5 µM (≈ 1.13 µg/mL)
pIC50 (Replicative DNA helicase): 5.14
Selectivity Index [3]: 0.4
MIC (Staphylococcus aureus [4]): 20 µM (≈ 9.05 µg/mL)
MIC (Staphylococcus aureus [5]): 50 µM
CC50 (HeLa): 8.3 µM
pIC50 [6]: 5.08

Cc1c(CCC(=O)O)c(=O)oc2c(C)c(OCc3ccc4ccccc4c3)ccc12
Selectivity Index [1]: 7.6
MIC (Bacillus anthracis [2]): 5 µM (≈ 2.01 µg/mL)
pIC50 (Replicative DNA helicase): 5.05
Selectivity Index [3]: <1
MIC (Staphylococcus aureus [4]): > 100 µM
MIC (Staphylococcus aureus [5]): > 100 µM
CC50 (HeLa): 38 µM
pIC50 [6]: 5.10

Cc1c(OCc2ccc(-c3ccccc3)cc2)ccc2cc(CCC(=O)O)c(=O)oc12
Selectivity Index [1]: >40
pIC50 (Replicative DNA helicase): 4.68
Selectivity Index [3]: 2.5
MIC (Staphylococcus aureus [4]): > 100 µM
MIC (Staphylococcus aureus [5]): > 100 µM
CC50 (HeLa): > 100 µM
pIC50 [6]: 4.85

Cc1c(CCC(=O)O)c(=O)oc2c(C)c(OCc3ccc(-c4ccc(C(F)(F)F)cc4)cc3)ccc12
Selectivity Index [1]: >25.4
MIC (Bacillus anthracis [2]): < 0.8 µM
pIC50 (Replicative DNA helicase): 5.21
Selectivity Index [28]: 3.2
MIC (Staphylococcus aureus [4]): 50 µM (≈ 24.8 µg/mL)
Ratio (Staphylococcus aureus [29]): 8
MIC (Staphylococcus aureus [5]): 6.3 µM
CC50 (HeLa): 20.3 µM
pIC50 [6]: 5.48
